# SIAE primary: human SIAE inhibitors, primary screen, biochemical, fluorescence polarization, FP-Rh probe, 1536-well HTS; 370,000 tested, 0.69% active; SIAE FP-Rh probe binding; inhibition, % at 9.66 µM;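 active = inhibition above a cutoff: mean of compounds within the control limits plus 3 SD of those, cut at about 17% in these data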
# PAD4 FP inh: human PAD4 inhibitors, primary screen, biochemical, fluorescence polarization, 1536-well format; recombinant PAD4, RCA probe fluorescence polarization; 330,000 tested, 0.41% active; Protein-arginine deiminase type-4 (Homo sapiens), Q9UM07; inhibition, % at 6.36 µM; AID 485272, 2010;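 active = percent inhibition above a cutoff equal to the mean of all tested compounds plus 3 SD, cut at about 15% in these data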
# Target sequence (Q9UM07 whole entry, looked up): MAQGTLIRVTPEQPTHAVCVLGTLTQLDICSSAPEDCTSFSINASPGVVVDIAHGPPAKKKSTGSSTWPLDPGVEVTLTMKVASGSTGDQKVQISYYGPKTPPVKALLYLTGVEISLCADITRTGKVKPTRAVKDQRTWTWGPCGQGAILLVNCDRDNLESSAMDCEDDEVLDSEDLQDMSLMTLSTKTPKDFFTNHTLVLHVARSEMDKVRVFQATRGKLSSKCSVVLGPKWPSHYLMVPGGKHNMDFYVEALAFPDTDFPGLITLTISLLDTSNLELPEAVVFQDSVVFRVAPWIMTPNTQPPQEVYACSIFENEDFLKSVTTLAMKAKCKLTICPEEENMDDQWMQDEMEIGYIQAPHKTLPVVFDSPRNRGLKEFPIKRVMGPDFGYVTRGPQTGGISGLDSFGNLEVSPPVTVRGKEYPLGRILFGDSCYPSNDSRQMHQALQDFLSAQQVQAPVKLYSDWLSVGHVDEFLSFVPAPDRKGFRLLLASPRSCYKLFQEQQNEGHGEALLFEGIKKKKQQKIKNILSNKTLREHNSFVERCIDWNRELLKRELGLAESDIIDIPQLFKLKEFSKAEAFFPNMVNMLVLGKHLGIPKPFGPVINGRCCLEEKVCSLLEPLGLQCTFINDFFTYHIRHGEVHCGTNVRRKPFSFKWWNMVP
# GSTO1 inh: inhibitors of recombinant GSTO1, primary screen, counter-screen for RBBP9 inhibitor project, biochemical, fluorescence polarization; inhibition, % at 5.96 µM; 300,000 tested, 1.1% active; AID 1974, 2009; Glutathione S-transferase omega-1 (Homo sapiens), P78417; activity-based probe fluorescence polarization;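 active = inhibition above the campaign mean inhibition plus 3 SD, cut at about 35% in these data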
# RBBP9 inh: human RBBP9 inhibitors, primary screen, biochemical, fluorescence polarization, FP-Rh probe, HTS. Serine hydrolase RBBP9 (Homo sapiens), O75884. recombinant RBBP9. inhibition, % at 7.94 µM. 220,000 tested, 0.2% active;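 active = inhibition above the campaign mean of all tested compounds plus 3 SD, cut at about 14% in these data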
#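 System: RBBP9 protein | Quantity: 2.5 µM RBBP9 dispensing solution, before mixing | Reagent: FP-Rh probe, 375 nM dispensing solution | Timing: Enzyme-compound preincubation 30 min, then probe labeling 45 min, 25 °C | Measured by: Fluorescence polarization | Read-out: % inhibition | Replication: One well per compound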
# PRMT1 FP inh: PRMT1 methyltransferase inhibitors, primary screen, biochemical, fluorescence polarization | Protein arginine N-methyltransferase 1 (Homo sapiens), Q99873 | recombinant PRMT1, activity-based probe fluorescence polarization | inhibition, % at 2.79 µM | 370,000 tested, 1.3% active;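 active = inhibition above about 21% made by adding two undisclosed values, limit read from the data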
# GSTO1 inh conf: GSTO1 inhibitor hit confirmation, counter-screen for RBBP9 inhibitor project, biochemical, fluorescence polarization, triplicate. shares compounds with GSTO1 inh. recombinant GSTO1, probe fluorescence polarization. inhibition, % at 5.96 µM. 2,400 tested, 54% active;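 active = inhibition above the primary screen's cutoff, its mean inhibition plus 3 SD, cut at about 35% in these data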;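 also: loss of polarization as inhibitors block binding of rhodamine sulfonate ester activity probe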
# Hits are given with their value; – = inactive; · = no result given. Rows were chosen to be rich in hits. Some 2.7% of all compounds tested hit in one or more screens of this group.
SMILES,SIAE primary,PAD4 FP inh,GSTO1 inh,RBBP9 inh,PRMT1 FP inh,GSTO1 inh conf
COc1cc(O)cc2cc3c(c(O)c12)C(=O)CC(C)(O)O3 (centres undefined),–,–,47.4,·,–,–
CCOc1ccc(C(=O)NCC(=O)OCc2c(F)cccc2Cl)cc1OCC,–,–,–,–,–,·
O=C1CC(NC(=O)C(F)(F)F)=NN1c1ccccc1,–,–,44,–,–,–
[N-]=C=C1C(=O)NC(=O)C([n+]2ccc(-c3ccncc3)cc2)C1c1ccccc1C(F)(F)F (centres undefined),–,–,–,–,–,·
CC(C)(C)c1cc[n+](C2=C([O-])c3ccccc3C(=O)/C2=N\S(=O)(=O)c2ccccc2)cc1,–,–,87,–,–,81
CCOCC(=O)Nc1nnc(Cc2ccc(OC)cc2)s1,–,–,39,–,–,–
Cc1ccc(C(=O)NCCn2cc(SCC(=O)Nc3cc(C)on3)c3ccccc32)cc1,–,–,–,–,–,·
CC[n+]1c(C=C2C=C(C)OC(C)=C2)sc2ccccc21,–,·,·,–,–,·
O=[N+]([O-])c1ccc(Cl)c2c1C1C=CCC1C(c1ccccn1)N2 (centres undefined),–,–,39,–,–,–
CN(C)N=C1c2cc(S(=O)(=O)N3CCOCC3)ccc2-c2ccc(S(=O)(=O)N3CCOCC3)cc21,–,–,–,–,–,·
CC(Oc1ccc(Cl)cc1Cl)C(=O)NC1=NN(c2ccccc2)C(=O)C1 (centres undefined),–,–,39,–,–,–
CCOc1ccc(CC(=O)NCc2ccc3c(c2)cc(C)n3C)cc1,–,–,–,–,–,·
CC(Sc1nnc(COc2ccc(Cl)cc2)o1)C(=O)Nc1ccc(N2CCOCC2)cc1 (centres undefined),–,·,·,·,–,·
CS(=O)(=O)c1ccc(Nc2nc(C(N)Cc3ccc(Cl)cc3)cs2)cc1 (centres undefined),–,·,·,·,–,·
CC(C)CNC(=S)Nc1ccc(S(N)(=O)=O)cc1,–,–,–,–,–,·
COCCNC(=O)NC1(C(F)(F)F)Oc2ccc(Cl)cc2O1 (centres undefined),–,–,37.6,–,–,–
CCN(CC)CCCNC(=S)N(CCO)Cc1cc2cc3c(cc2[nH]c1=O)OCCO3,–,–,–,·,–,·
CC(NC(=O)c1ccco1)c1nc(-c2ccc(C(C)(C)C)cc2)no1 (centres undefined),–,–,–,·,–,·
C#CCOCCOCCOCCNc1nc(N2CCN(C(=O)Cn3cc(CC(C)O)nn3)CC2)nc(N2CCN(C(=O)[C@H](CCCCN)n3cc(CCC(=O)O)nn3)CC2)n1 (some centres undefined),–,–,–,–,–,·
CSc1nc(N)cc(=O)[nH]1,–,–,–,–,–,·
Cc1cccc(N2CCN(C(=S)c3ccc4c(c3)OCO4)CC2)c1,–,·,·,·,–,·
CC(=O)N1CCN(C(=O)CCc2nc3sc4c(c3c(=O)[nH]2)CCCC4)CC1,–,–,–,–,–,·
CCCC[n+]1ccn(C2=C([O-])c3ccccc3C(=O)/C2=N\S(=O)(=O)c2ccccc2)c1,–,–,68,–,–,66
N#CC(C#N)=c1ccc2c(c1)NC1(CCCCC1)N=2,–,–,68,–,–,50
CCc1cc2cc(C)c(C)cc2nc1SCC(=O)Nc1cc(C)on1,–,–,–,–,–,·
SMILES,SIAE primary,PAD4 FP inh,GSTO1 inh,RBBP9 inh,PRMT1 FP inh,GSTO1 inh conf
CCCCc1ccc(NC(=O)CSc2nc(=O)n(CCN3CCOCC3)c3c2CCC3)cc1,–,–,–,·,–,·
Cc1cc(C)c2c(CCl)cc(=O)oc2c1,–,–,64.6,–,–,96.6
Cn1c(=O)c2c(nc(N/N=C/c3ccncc3)n2Cc2ccccc2)n(C)c1=O,–,–,–,–,–,·
CC(=O)NCCNC(=O)c1ccc(CSc2nc3ccccc3s2)cc1,–,–,–,·,–,·
CCCCc1cc(=O)oc2cc(OCC(=O)N3CCOCC3)ccc12,–,–,–,·,–,·
C#CCOCCOCCOCCNc1nc(N2CCN(C(=O)Cn3cc(CCCCN)nn3)CC2)nc(N2CCN(C(=O)[C@H](CCCCN)n3cc(CCCC)nn3)CC2)n1,–,–,59.6,·,–,–
Cc1ccc(-n2nc3ccc(N)cc3n2)cc1Cl,–,–,44.4,·,–,–
CSc1nc(C)cc(OCC(=O)N/N=C/c2ccccc2O)n1,–,–,–,–,–,·
CCOc1cc(CNc2ccc(O)cc2)cc(Br)c1OCc1ccccc1F,·,–,80.4,–,·,–
COc1ccc(OC)c(NC(=O)NC2(C(F)(F)F)Oc3ccccc3O2)c1,–,–,56.5,–,–,–
CO[C@H]1C=CO[C@@]2(C)Oc3c(C)c(O)c4c(O)c(c(C=NN5CCN(C)CC5)c(O)c4c3C2=O)NC(=O)C(C)=CC=C[C@H](C)[C@H](O)[C@@H](C)[C@@H](O)[C@@H](C)[C@H](OC(C)=O)[C@@H]1C,–,–,77,–,–,70
COc1ccccc1NC(=O)CN1CCN(CC(=O)Nc2ccc3c(c2)OCO3)CC1,–,–,–,–,–,·
CC(=O)Oc1c(Cl)c(N2CCOCC2)c(OC(C)=O)c2ccccc12,–,–,44,–,–,–
Cc1ccc(C)c(S(=O)(=O)/N=C2\C=C(NS(=O)(=O)c3ccccc3)C(=O)c3ccccc32)c1,–,–,82,·,–,48
Nc1ccc(Oc2ncccn2)cc1,–,–,65,·,–,–
COc1ccc(/C=C2\CCC(C3CCCC3)C2=O)cc1 (centres undefined),–,–,–,·,–,·
Cc1c(Cl)cccc1N=Cc1ccc([N+](=O)[O-])s1,–,–,39,–,–,–
O=C(NCCN1CCOCC1)NC1(C(F)(F)F)Oc2ccccc2O1,–,–,57.3,–,–,–
O=C(N/N=C/c1c[nH]c2ccccc12)c1ccc(O)c(O)c1,–,–,40,·,–,–
Clc1ss/c(=N\c2ccccn2)c1Cl,–,–,61,–,–,45
COC(=O)[C@@H](NC(=O)Nc1ccc(S(N)(=O)=O)cc1)C(C)C,–,–,–,–,–,·
COC(=O)[C@]12C[C@H](CC(=O)NCc3cccc4ccccc34)C(=O)N(Cc3ccccc3)C1=C[C@H](C(C)(C)C)O[C@@H]2C,–,·,·,·,–,·
Cc1ccc(CNc2ccc3c(c2)ncn3C)cc1,–,–,–,–,–,·
